KCNK3 block: human KCNK3 channel inhibition, primary screen | B-score at 10 µM | 340,000 tested, 0.84% active | CHO-KCNK3 thallium flux, FluxOR fluorescence; hits give low values | AID 602410;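 active = B-score under library mean minus 4 SD, starting fluorescence ratio at most library mean plus 5 SD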;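 note: more negative B-score means stronger inhibition of thallium flux through KCNK3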
KCNQ1 block: blocks the human KCNQ1 potassium channel. P51787. 310,000 tested, 1.3% active. AID 2642. B-score at 10 µM. CHO-K1 KCNQ1, FluxOR thallium flux fluorescence; hits give high values;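 active = compounds whose thallium flux B-score, printed positive for inhibition, exceeds three library SD while starting fluorescence stays within three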;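 note: channel opened by potassium depolarization with thallium stimulus after 20 min compound exposure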
hERG rescue: compounds protecting human hERG from proarrhythmic drug block | CHO-hERG, FluxOR thallium flux, dofetilide IC70 present | activation (rescue from dofetilide block), less the hit threshold, % at 10 µM | Q12809 | 310,000 tested, 0.51% active;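 active = activation above the mean of controls blocked by dofetilide plus 5 SD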;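 note: thallium influx through hERG after potassium depolarization seen as dye fluorescence rise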
KCNK9 inh: blocks the human KCNK9 two-pore domain potassium channel; Q9NPC2; HEK293 KCNK9, FluxOR thallium flux fluorescence; hits give low values; B-score at 10 µM; 310,000 tested, 1.2% active;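 active = ratio B-score over 3 SD below the library mean, with starting fluorescence within 5 SD of its mean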;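 note: negative B-score means less thallium flux so channel inhibition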
Kir21 inh: blocks the mouse Kir2.1 inward-rectifier potassium channel; HEK293-Kir2.1, FluxOR thallium flux fluorescence; hits give low values; 310,000 tested, 0.85% active; B-score at 10 µM; P35561;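 active = fluorescence ratio B-score at or below minus 3 SD of library scores, with starting-brightness B-score within 2 SD, cut at about -4.2 in these data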;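 note: channel flux triggered by added potassium and thallium sulfate stimulus; B-score of peak minus minimum fluorescence over baseline after thallium stimulus; more negative B-score means stronger Kir2.1 block with less thallium influx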
KCNQ1 pot: potentiators or activators of human KCNQ1 potassium channel; 310,000 tested, 0.35% active; P51787; B-score at 10 µM; CHO-K1 KCNQ1, thallium flux FluxOR fluorescence; hits give high values;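 active = fluorescence ratio B-score, a plate-corrected score, at least three library SD, with initial intensity B-score within 5 SD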
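Medium – assay buffer, equal DMSO in all wells · Material – CHO-K1 cell line with stable KCNQ1 potassium channel expression · Signal – kinetic FluxOR thallium fluorescence, 10-s 1-Hz baseline, 110-s post-stimulus read · Compound – single concentration per compound, DMSO matched to controls · Schedule – 37 °C overnight plating, 90-min dark dye load, 20-min compound pretreatment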
KCNQ1 inh valid: reconfirmed blocker of the human KCNQ1 potassium channel | shares compounds with KCNQ1 block | KCNQ1 cell line, FluxOR thallium flux fluorescence | inhibition, % at 10 µM | 1,600 tested, 93% active;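 active = primary screen active, with duplicate mean exceeding buffer control mean plus 3 SD of buffer wells, cut at about 28% in these data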;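 note: 0% = buffer control ratio and 100% = XE991 inhibitor control ratio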
CHO KCNQ1 ctr: activity in parental CHO cells lacking KCNQ1 | shares compounds with KCNQ1 block | parental CHO-K1, FluxOR thallium flux fluorescence ratio; hits give low values; zero means no signal rise above baseline | fluorescence ratio (Tl flux) at 10 µM | 1,600 tested, 21% active | AID 588366;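 active = mean of duplicate thallium-flux fluorescence ratios in parental host cells more than 5 SD below the buffer control mean, cut at about 0.38 in these data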;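 note: ratio is peak minus minimum fluorescence divided by baseline fluorescence; actives read low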
KCNQ1 APC inh: confirmation of human KCNQ1 potassium channel inhibitors by electrophysiology; shares compounds with KCNQ1 block; KCNQ1-CHO cells, automated patch clamp current; calls only at 10 µM; 490 tested, 20% active; AID 624120;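 active = KCNQ1 current drop exceeding 3 SD of negative control wells, seen in both duplicate runs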;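 note: steady state current during a 2 s step from -80 to +40 mV; negative values mean current inhibition and positive values mean potentiation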
KCNQ2 inh: KCNQ1 inhibitor that also blocks rat KCNQ2 channel. 1,600 tested, 71% active. inhibition, % at 10 µM. shares compounds with KCNQ1 block. KCNQ2 cells, FluxOR thallium flux fluorescence. AID 651746;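 active = mean percent inhibition of the KCNQ2 thallium signal more than 5 SD above the buffer-only control wells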;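 note: KCNQ2 expressed in CHO cells; 0% = buffer control wells and 100% = XE-991 inhibitor control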
Target sequence (O88943 whole entry, looked up): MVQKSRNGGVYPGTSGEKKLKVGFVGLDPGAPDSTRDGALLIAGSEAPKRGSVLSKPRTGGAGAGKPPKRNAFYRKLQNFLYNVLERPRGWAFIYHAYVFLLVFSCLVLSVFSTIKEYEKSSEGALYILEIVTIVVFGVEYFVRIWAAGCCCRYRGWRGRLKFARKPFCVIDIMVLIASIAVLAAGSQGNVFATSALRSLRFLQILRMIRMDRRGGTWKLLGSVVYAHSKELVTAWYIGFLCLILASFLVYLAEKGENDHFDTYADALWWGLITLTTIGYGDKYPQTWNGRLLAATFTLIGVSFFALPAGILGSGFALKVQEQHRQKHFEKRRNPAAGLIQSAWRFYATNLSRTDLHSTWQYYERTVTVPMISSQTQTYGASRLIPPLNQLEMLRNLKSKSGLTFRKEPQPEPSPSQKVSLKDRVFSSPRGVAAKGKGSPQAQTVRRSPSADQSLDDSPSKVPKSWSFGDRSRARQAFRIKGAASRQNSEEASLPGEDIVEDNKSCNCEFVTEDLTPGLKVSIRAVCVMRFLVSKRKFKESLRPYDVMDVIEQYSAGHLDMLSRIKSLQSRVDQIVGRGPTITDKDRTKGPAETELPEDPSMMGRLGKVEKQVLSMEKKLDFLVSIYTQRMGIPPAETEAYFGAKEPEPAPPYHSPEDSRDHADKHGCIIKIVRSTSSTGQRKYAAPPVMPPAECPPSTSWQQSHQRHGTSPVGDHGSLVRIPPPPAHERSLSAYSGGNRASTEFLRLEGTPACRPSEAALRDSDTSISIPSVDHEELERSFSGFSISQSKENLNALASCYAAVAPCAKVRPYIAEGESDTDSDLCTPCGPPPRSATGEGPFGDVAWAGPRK
KCNQ1 KCNE1 spec: KCNQ1 inhibitor that also blocks human KCNQ1/KCNE1 channel. inhibition, % at 10 µM. KCNQ1/KCNE1 cells, FluxOR thallium flux fluorescence. 1,600 tested, 77% active. shares compounds with KCNQ1 block;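 active = mean percent inhibition of duplicate wells above the buffer-only control mean plus 3 SD of those controls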;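 note: 0% = buffer only wells and 100% = XE-991 inhibitor control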
Active calls of the source: *; i = inactive; nt = no result given; + = active, no number. Sampled rows, rich in hits. Any-hit rate of the full collection: about 3.7%.

SMILES	KCNK3 block	KCNQ1 block	hERG rescue	KCNK9 inh	Kir21 inh	KCNQ1 pot	KCNQ1 inh valid	CHO KCNQ1 ctr	KCNQ2 inh	KCNQ1 KCNE1 spec	others
CC(C)OCCCNc1nc2c(cnn2C)c(=O)[nH]1	i	nt	nt	nt	nt	nt	nt	nt	nt	nt
COc1ccccc1OCCCCn1c(C(C)O)nc2ccccc21 (centres undefined)	i	i	-9	i	-0.43	i	nt	nt	nt	nt
COC(=O)C1=C(C)N=C2SCCC(=O)N2C1c1cc(Br)ccc1OC (centres undefined)	i	i	-10	i	-0.29	i	nt	nt	nt	nt
O=C(COC(=O)c1cc(-c2ccccc2Cl)nc2ccccc12)Nc1ncc(C(F)(F)F)cc1Cl	i	i	-6	i	-0.97	i	nt	nt	nt	nt
Cc1ccc(NC(=O)CSc2nc3ccccc3c(=O)n2CCCN2CCCCC2)cc1Cl	i	7*	-22	i	-3	i	85*	0.36*	85%*	84%*
Cc1ccc(C(=O)C=CNNC(=O)c2ccccc2)cc1	i	i	-13	i	-0.66	i	nt	nt	nt	nt
Cc1ccc(C(=O)Nc2ccc3c(c2)OCO3)cc1Cl	i	i	-3	i	0.59	i	nt	nt	nt	nt
c1ccc(COc2ccc(OCCCN3CCCC3)cc2)cc1	i	i	-10	i	-0.62	i	nt	nt	nt	nt
COc1ccc(C)cc1NC(=O)CSc1nc2ccccc2nc1N1CC(C)OC(C)C1 (centres undefined)	i	7*	-9	i	1.6	i	105*	0.44	95%*	121%*	KCNQ1 APC inh=i
CCCc1ccc(-c2cc(C(=O)N3CCN(c4ccccn4)CC3)c3ccccc3n2)cc1	i	9*	-30	i	-0.38	i	89*	0.45	114%*	104%*	KCNQ1 APC inh=i
COc1ccc(CNCC(O)(c2ccc(F)cc2)c2ccc(F)cc2)cc1OC	i	i	-11	i	-0.83	i	nt	nt	nt	nt
CC1CCN(CC(O)COCCC23CC4CC(CC(C4)C2)C3)CC1 (centres undefined)	i	7*	-9	i	-1.6	i	72*	0.38*	79%*	76%*
COc1ccc(C(c2c(O)ccc3ccccc23)N2CCOCC2)c(OC)c1 (centres undefined)	i	7*	-31	i	1.3	i	113*	0.35*	108%*	142%*
CCCc1c(C(=O)N/N=C/c2ccccc2C(F)(F)F)nnn1-c1nonc1N	i	i	-6	i	-0.83	i	nt	nt	nt	nt
CC(C)(C)c1cc(N)n2nc(C(C)(C)C)cc2n1	i	11*	-4	i	0.94	i	96*	0.46	i	122%*	KCNQ1 APC inh=+
Cc1occc1C(=O)N/N=C/C1=C(N2CCOCC2)C(=C/c2ccc(Cl)cc2Cl)/CC1	i	nt	nt	nt	nt	nt	nt	nt	nt	nt
CCOC(=O)c1c(-c2ccccc2)oc2ccc(OCC)cc12	i	6*	-5	i	0.49	i	70*	0.46	96%*	62%*
Cc1ccc(N(CCCCN2C(=O)c3ccccc3C2=O)C(=O)c2ccc(Cl)s2)cc1	i	9*	-12	i	-1.3	i	78*	0.49	71%*	34%*
C=CCN(c1nc(C)c(Br)c(OC)n1)S(=O)(=O)c1ccc(C)cc1	i	7*	-10	i	0.01	i	113*	0.44	118%*	83%*	KCNQ1 APC inh=i
Cc1ccccc1OCC(=O)N1CCN(C(=O)COc2ccccc2C)CC1	i	i	-2	i	-0.2	i	nt	nt	nt	nt
Cc1nc2nc(-c3cccs3)cn2nc1C	i	7*	-27	i	-4	i	104*	0.34*	i	i
CCc1c(C#N)c(SCCC(=O)Nc2cccc(OC)c2)nc2c1C(=O)CC(C)(C)C2	i	7*	-17	i	-1	i	108*	0.43	99%*	129%*	KCNQ1 APC inh=i
O=C(Nc1ccncc1)Nc1cccc(F)c1	i	8*	-17	i	1.1	i	48*	0.55	i	42%*
Cc1ccc(C)c(OCCC(=O)OCC(=O)NNC(=O)c2ccccc2)c1	i	nt	nt	nt	nt	nt	nt	nt	nt	nt
NC(=S)n1[nH]c(-c2ccc([N+](=O)[O-])cc2)c(N=Nc2ccc(O)cc2)c1=O	i	i	-8	i	-1.8	i	nt	nt	nt	nt
SMILES	KCNK3 block	KCNQ1 block	hERG rescue	KCNK9 inh	Kir21 inh	KCNQ1 pot	KCNQ1 inh valid	CHO KCNQ1 ctr	KCNQ2 inh	KCNQ1 KCNE1 spec	others
CCc1ccc(NC(=O)C2CCCN2c2nn3c(=O)cc(C)nc3s2)cc1 (centres undefined)	i	i	-3	i	0.39	i	nt	nt	nt	nt
CN(C)CCN(Cc1ccco1)C(=O)c1cc2c(Cl)nc3ccccc3c2s1	i	i	-7	i	-0.05	i	nt	nt	nt	nt
CCN(CC(=O)Nc1ccc(NC(C)=O)cc1)C(=O)CCCc1c[nH]c2ccccc12	i	nt	nt	nt	nt	nt	nt	nt	nt	nt
Cc1cc(=O)[nH]c(SCC(=O)/C=C2\N(C)c3ccccc3C2(C)C)n1	i	11*	-22	i	-0.97	i	106*	0.48	88%*	79%*	KCNQ1 APC inh=i
CSc1ccc(S(=O)(=O)N2c3ccccc3CC2C)cc1 (centres undefined)	i	6*	-10	i	-1	i	104*	0.43	99%*	142%*	KCNQ1 APC inh=+
Cc1ccc(C(C)(C)C)cc1S(=O)(=O)Nc1cccc(C(=O)N2CCN(c3ccccn3)CC2)c1	i	nt	nt	nt	nt	nt	nt	nt	nt	nt
CSc1ncc(C(C)=O)c(C)n1	i	i	-8	i	-1.1	i	nt	nt	nt	nt
CN(Cc1ccccc1)S(=O)(=O)c1ccc(NS(=O)(=O)Cc2ccccc2)cc1	i	8*	-17	i	-0.47	i	130*	0.37*	118%*	92%*
Cn1nccc1C(=O)NC1CC(C)(C)Cc2c1cnn2-c1ccc(F)cc1 (centres undefined)	i	6*	-7	i	-0.08	i	0	0.55	i	i
CCOc1ccc(NC(=O)Nc2nc(SCC)ns2)cc1	i	10*	-3	i	0.29	i	80*	0.51	i	36%*
Cc1cc(C)c2c3c(sc2n1)C(=O)N(c1ccccc1)CC(=O)N3	i	i	-3	i	-2.2	i	nt	nt	nt	nt

Assay outcomes: PubChem BioAssay, Johns Hopkins Ion Channel Center
